Laboratory results published in ChEMBL document CHEMBL5223168, “Using Imidazo[2,1-b][1,3,4]thiadiazol Skeleton to Design and Synthesize Novel MNK Inhibitors” (ACS Med Chem Lett, 2023).
pIC50: −log10 of the molar value. Calls of active or inactive are those of the source. The rule behind the calls is not given here.

Assays:
MDA-MB-231 [1] = test: Inhibition of colony formation in human MDA-MB-231 cells at 1 to 5 uM measured after 10 days by crystal violet staining based clonogenic assay; format: functional, cell-based; settings: dose 1-5 µM, time 10.0 day
Summary of the method: (§1)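 Clonogenic assay over 10 days; cells treated with DMSO vehicle or compound at indicated concentrations, plates scanned and colonies quantified from three independent experiments.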

[2] = target: MAP kinase-interacting serine/threonine-protein kinase 2 (Homo sapiens, UniProt Q9HBH9); test: Inhibition of MNK2 (unknown origin) incubated for 60 mins using CREB as substrate in presence of ATP by LANCE Ultra kinase assay
Sequence of MAP kinase-interacting serine/threonine-protein kinase 2 (Q9HBH9 whole entry): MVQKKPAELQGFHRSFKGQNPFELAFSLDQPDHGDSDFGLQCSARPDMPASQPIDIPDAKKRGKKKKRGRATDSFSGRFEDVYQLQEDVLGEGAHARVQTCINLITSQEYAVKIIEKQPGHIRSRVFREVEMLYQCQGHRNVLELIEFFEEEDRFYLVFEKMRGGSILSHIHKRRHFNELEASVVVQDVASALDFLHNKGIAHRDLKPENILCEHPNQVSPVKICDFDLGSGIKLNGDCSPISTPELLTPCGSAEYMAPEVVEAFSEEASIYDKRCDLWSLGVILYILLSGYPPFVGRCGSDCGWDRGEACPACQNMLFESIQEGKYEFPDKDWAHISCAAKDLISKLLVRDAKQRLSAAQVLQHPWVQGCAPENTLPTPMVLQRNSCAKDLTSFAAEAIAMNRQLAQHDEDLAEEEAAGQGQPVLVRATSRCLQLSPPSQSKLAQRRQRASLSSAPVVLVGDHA

3T3-L1 = test: Inhibition of MNK in mouse 3T3-L1 cells assessed as inhibition of eIF4E phosphorylation at 5 uM incubated for 2 hrs by Western blot analysis; format: cell-based
Summary of the method: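 Mouse 3T3-L1 cells exposed to compound at 5 μM for 2 h; lysates resolved by SDS-PAGE and immunoblotted for phospho-eIF4E. Reference MNK inhibitor run in parallel at 1 μM.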

MEF [3] = test: Inhibition of MNK in MNK2 knockout mouse MEF cells assessed as inhibition of eIF4E phosphorylation at 3 uM incubated for 2 hrs by Western blot analysis; format: cell-based
Summary of the method: (§2)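 MEFs lacking MNK1 or MNK2 (wild-type for comparison) treated 2 h at indicated concentrations; lysates immunoblotted for p-eIF4E, which reflects the remaining MNK isoform; quantified from three independent experiments, SEM.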

MEF [4] = test: Inhibition of MNK in MNK1 knockout mouse MEF cells assessed as inhibition of eIF4E phosphorylation at 1 uM incubated for 2 hrs by Western blot analysis; format: cell-based; summary of the method: as §2
[5] = target: Eukaryotic translation initiation factor 4E (Homo sapiens) (UniProt P06730); test: Inhibition of eIF4E phosphorylation in human A549 cells at 5 uM and measured upto 96 hrs by Western blot analysis; format: cell-based
Sequence of Eukaryotic translation initiation factor 4E (Homo sapiens) (P06730 whole entry): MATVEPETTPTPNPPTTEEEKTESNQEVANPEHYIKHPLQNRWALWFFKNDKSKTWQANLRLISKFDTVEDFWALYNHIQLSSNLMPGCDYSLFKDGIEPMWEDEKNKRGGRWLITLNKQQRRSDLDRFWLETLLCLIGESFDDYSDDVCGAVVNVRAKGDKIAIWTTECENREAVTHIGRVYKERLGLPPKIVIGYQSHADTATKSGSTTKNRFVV
Summary of the method: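 Cells maintained with compound at 5 μM for up to 6 days for cell counts; eIF4E phosphorylation followed by immunoblot for up to 96 h.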

A549 [6] = test: Inhibition of colony formation in human A549 cells at 1 to 5 uM measured after 10 days by crystal violet staining based clonogenic assay; format: functional, cell-based; settings: dose 1-5 µM, time 10.0 day; summary of the method: as §1
MDA-MB-231 [7] = test: Induction of cell cycle arrest in human MDA-MB-231 cells assessed as decrease in cyclin B1 level at 5 uM incubated for 24 hrs by Western blot analysis; format: functional, cell-based
Summary of the method: (§3)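 A549 and MDA-MB-231 cells treated 24 h with 5 μM; lysates resolved by SDS-PAGE and immunoblotted for cyclin B1, cyclin D3 and MMP-3.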

MDA-MB-231 [8] = test: Induction of cell cycle arrest in human MDA-MB-231 cells assessed as decrease in cyclin D3 level at 5 uM incubated for 24 hrs by Western blot analysis; format: functional, cell-based; summary of the method: as §3
A549 [9] = test: Induction of cell cycle arrest in human A549 cells assessed as accumulation of cells at G2/M phase at 5 uM incubated for 8 hrs by propidium iodide staining based flow cytometry (Rvb=6.5%); format: functional
A549 [10] = test: Induction of cell cycle arrest in human A549 cells assessed as accumulation of cells at G2/M phase at 5 uM incubated for 16 hrs by propidium iodide staining based flow cytometry (Rvb=11.8%); format: functional
A549 [11] = test: Induction of cell cycle arrest in human A549 cells assessed as accumulation of cells at G2/M phase at 5 uM incubated for 20 hrs by propidium iodide staining based flow cytometry (Rvb=15.5%); format: functional
A549 [12] = test: Induction of cell cycle arrest in human A549 cells assessed as accumulation of cells at G0/G1 phase at 5 uM incubated for 8 hrs by propidium iodide staining based flow cytometry (Rvb=91.7%); format: functional
A549 [13] = test: Induction of cell cycle arrest in human A549 cells assessed as accumulation of cells at G0/G1 phase at 5 uM incubated for 16 hrs by propidium iodide staining based flow cytometry (Rvb=75.4%); format: functional
A549 [14] = test: Downregulation of MMP-3 in human A549 cells at 5 uM incubated for 24 hrs by Western blot anlaysis; format: functional, cell-based; summary of the method: as §3
A549 [15] = test: Antimigratory activity against human A549 cells assessed as inhibition of cell migration at 5 uM and measured upto 24 hrs by scratch wound healing assay; format: functional, cell-based
Summary of the method: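 Scratch wound-healing: A549 or MDA-MB-231 monolayers wounded, then exposed to 5 μM compound or DMSO; wound imaged at 6 and 24 h; percentage change in wound area quantified by image analysis at each time point.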

[16] = Half life in mouse at 25 mg/kg, iv and measured upto 24 hrs; format: ADME, organism-based; settings: in vivo
[17] = Clearance in mouse at 25 mg/kg, iv and measured upto 24 hrs; format: ADME, organism-based; settings: in vivo
[18] = Apparent volume of distribution in mouse at 50 mg/kg, po and measured upto 24 hrs; format: ADME, organism-based; settings: in vivo
[19] = Oral bioavailability in mouse at 50 mg/kg and 25 mg/kg, iv and measured upto 24 hrs; format: ADME, organism-based; settings: in vivo
A549 [20] = test: Antitumor activity against human A549 cells xenografted in BALB/C nude mouse assessed as T/C ratio at 150 mg/kg, po QD for 14 days; format: functional; settings: time 14 day
Summary of the method: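 A549 xenografts in nude mice; compound given orally once daily at 75 or 150 mg/kg for 14 days, irinotecan reference at 3 mg/kg; tumor growth tracked as T/C ratio (relative tumor proliferation rate); body weight monitored.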

[21] = test system: MAP kinase-interacting kinase MNK1/2 (Homo sapiens); test: Inhibition of MNK in human A549 cells assessed as reduction in MCP-1 level at 1 to 10 uM incubated for 48 hrs by ELISA; settings: dose 1-10 µM
[22] = test system: MAP kinase-interacting kinase MNK1/2 (Homo sapiens); test: Inhibition of MNK in human PC-3 cells assessed as inhibition of eIF4E phosphorylation at 3 uM incubated for 2 hrs by Western blot analysis
[23] = test system: MAP kinase-interacting kinase MNK1/2 (Homo sapiens); test: Inhibition of MNK in human SKM-1 cells assessed as inhibition of eIF4E phosphorylation at 10 uM incubated for 2 hrs by Western blot analysis
[24] = test system: MAP kinase-interacting kinase MNK1/2 (Homo sapiens); test: Inhibition of MNK in human NCI-H446 cells assessed as inhibition of eIF4E phosphorylation at 3 uM incubated for 2 hrs by Western blot analysis
[25] = test system: MAP kinase-interacting kinase MNK1/2 (Homo sapiens); test: Inhibition of MNK in human MDA-MB-231 cells assessed as inhibition of eIF4E phosphorylation at 3 uM incubated for 2 hrs by Western blot analysis
[26] = test system: MAP kinase-interacting kinase MNK1/2 (Homo sapiens); test: Inhibition of MNK in human LNCaP C4-2B cells assessed as inhibition of eIF4E phosphorylation at 5 uM incubated for 2 hrs by Western blot analysis
MV4-11 [27] = test: Induction of cell cycle arrest in human MV4-11 cells assessed as decrease in cyclin B1 level at 3 uM incubated for 24 hrs by Western blot analysis
MV4-11 [28] = test: Induction of cell cycle arrest in human MV4-11 cells assessed as decrease in cyclin D3 level at 3 uM incubated for 24 hrs by Western blot analysis

In the case of CN1CCN(C(=O)c2ccc(-c3nn4c(-c5ccc(C#N)cc5)cnc4s3)cc2)CC1, the inhibition (MDA-MB-231 [1]) was “Dose-Dependent Effect”, the pIC50 [2] was 8.07 and the inhibition (3T3-L1) was “Active”. For the same molecule, the inhibition (MEF [3]) was 50%, the inhibition (MEF [4]) was “Active” and the inhibition [5] was “Active”. The inhibition (A549 [6]) was “Dose-Dependent Effect”, the Activity (MDA-MB-231 [7]) was “Active” and the Activity (MDA-MB-231 [8]) was “Active”. The Activity (A549 [9]) was 9%, the Activity (A549 [10]) was 5.2% and the Activity (A549 [11]) was 3.3%. For the same molecule, the Activity (A549 [12]) was 88.2%, the Activity (A549 [13]) was 89.6% and the Activity (A549 [14]) was “Active”. For the same molecule, the Activity (A549 [15]) was “Active”, the half-life [16] was 3.4 h and the clearance [17] was 5.13 mL/min/kg. The Vz [18] was 3.155 L/kg, the bioavailability [19] was 60.9% and the T/C (A549 [20]) was 0.5. For the same molecule, the inhibition [21] was “Active”, the inhibition [22] was “Active” and the inhibition [23] was “Active”. For the same molecule, the inhibition [24] was “Active”, the inhibition [25] was “Active” and the inhibition [26] was “Active”. The Activity (MV4-11 [27]) was “Active” and the Activity (MV4-11 [28]) was “Active”.
